High-throughput results as filed in PubChem BioAssay.
STEP block – inhibitors of human striatal-enriched phosphatase STEP; P54829; recombinant STEP, OMFP fluorogenic substrate, fluorescence; inhibition, % at 20 µM; 0.25% of 360,000 active; AID 588621;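 active = inhibition at 20 µM, scaled per plate between control wells, above about 37%, limit read from the data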
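material = STEP tyrosine phosphatase | reagent = fluorogenic phosphatase substrate OMFP at 25 µM final | doses = single compound dose of 20 µM, 1% DMSO final | schedule = 20 min reaction, room temperature, in the dark | measured by = fluorescence, 480/540 nm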
Scp1 inh – blocks human Scp-1 phosphatase activity. Q9GZU7. Recombinant Scp1, phosphopeptide, malachite green phosphate absorbance. inhibition, % at 20 µM. 0.88% of 340,000 active. AID 493091;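 active = inhibition above about 50% at 20 µM, limit read from the data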
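Test system: SCP-1 catalytic domain; Buffer or medium: Acidic Tris acetate buffer with magnesium and detergent; Also added: Phosphorylated 17-residue peptide substrate; Compound: single 20 µM dose, 1% DMSO; Schedule: enzyme reaction 45 min at room temperature, colour 5 min, stabilisation 30 min; Signal: Phosphate-binding colour reagent, absorbance read at 630 nm.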
CSN inh – CSN deneddylation inhibition. inhibition, % at 12.5 µM. Purified CSN, SCF-Nedd8-OG deneddylation, fluorescence polarization. Q92905. 0.38% of 360,000 active. AID 651999;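 active = pattern-corrected inhibition above about 35%, with an unprinted fluorescence ratio check between 0.5 and 1.5, limit read from the data, passing the limit was not always enough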
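Assay system: purified human Csn5 enzyme expressed in HEK293T cells; Input: 0.24 nM Csn5 enzyme, final concentration; Reagent: 10 nM SCFSkp2-Nedd8OG; Compound dosing: 12.5 µM single point; Times: reaction 90 min, room temperature; Technique: fluorescence polarization readout.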
LMPTP block – LMPTP (human) inhibition. 0.22% of 360,000 active. P24666. inhibition, % at 20 µM. recombinant LMPTP-A, OMFP fluorogenic substrate, fluorescence intensity;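 active = compounds that cut the enzyme signal by at least half of the control window in the single-dose screen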
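Test system: LMPTP-A phosphatase enzyme. Amount: LMPTP-A at 0.625 nM final in the reaction. Reagent: OMFP substrate, 400 µM final. Times: 50 min at room temperature. Signal: endpoint fluorescence intensity from OMFP dephosphorylation. Read-out basis: % inhibition. Benchmarks: no-enzyme and uninhibited controls.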
DNMT1 block – blocks human DNA methyltransferase DNMT1 | inhibition (reported as % activation of signal), % at 10 µM | DNMT1 molecular beacon, Hinp1I cleavage, fluorescence | 0.83% of 360,000 active; in the data active = inhibition above about 50%
Target sequence (P26358 504-1616 limits assumed): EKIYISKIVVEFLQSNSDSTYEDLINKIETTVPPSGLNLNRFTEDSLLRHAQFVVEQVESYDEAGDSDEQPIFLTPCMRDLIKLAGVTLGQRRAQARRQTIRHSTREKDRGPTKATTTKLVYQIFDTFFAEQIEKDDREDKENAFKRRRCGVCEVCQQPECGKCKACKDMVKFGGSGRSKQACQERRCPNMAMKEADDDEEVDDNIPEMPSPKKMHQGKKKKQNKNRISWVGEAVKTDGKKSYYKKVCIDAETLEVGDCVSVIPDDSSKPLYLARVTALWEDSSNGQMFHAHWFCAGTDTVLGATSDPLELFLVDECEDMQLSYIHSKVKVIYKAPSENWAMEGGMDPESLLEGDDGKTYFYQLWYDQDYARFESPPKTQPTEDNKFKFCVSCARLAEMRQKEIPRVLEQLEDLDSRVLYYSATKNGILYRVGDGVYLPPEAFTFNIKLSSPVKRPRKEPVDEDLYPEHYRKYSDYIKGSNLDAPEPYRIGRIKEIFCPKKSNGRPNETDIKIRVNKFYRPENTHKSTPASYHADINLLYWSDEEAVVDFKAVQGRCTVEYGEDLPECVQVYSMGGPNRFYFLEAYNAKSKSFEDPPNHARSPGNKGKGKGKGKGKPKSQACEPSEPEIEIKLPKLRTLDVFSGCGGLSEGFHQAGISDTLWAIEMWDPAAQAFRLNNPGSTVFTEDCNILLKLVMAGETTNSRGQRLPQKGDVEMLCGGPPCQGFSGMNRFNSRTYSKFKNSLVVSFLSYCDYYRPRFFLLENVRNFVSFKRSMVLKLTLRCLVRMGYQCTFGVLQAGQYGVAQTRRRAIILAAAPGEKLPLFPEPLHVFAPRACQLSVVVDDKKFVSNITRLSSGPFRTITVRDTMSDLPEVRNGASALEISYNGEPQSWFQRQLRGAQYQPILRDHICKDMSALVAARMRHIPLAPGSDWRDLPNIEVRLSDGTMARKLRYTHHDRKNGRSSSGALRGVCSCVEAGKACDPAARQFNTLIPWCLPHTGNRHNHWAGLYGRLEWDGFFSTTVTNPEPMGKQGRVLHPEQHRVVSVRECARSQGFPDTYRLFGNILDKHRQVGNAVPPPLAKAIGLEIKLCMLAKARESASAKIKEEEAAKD
SUMO1 PPI mod – modulators of human SUMO1-mediated protein-protein interactions. SUMO1 binding to a labelled peptide, TR-FRET, 1 h. inhibition, % at 20 µM. 0.33% of 360,000 active. AID 602429; in the data active = inhibition above about 37%
Large screens that a line does not name were inactive. Compounds with a hit are over-represented: about 1.9% of the library has one in this group of screens.

O=C(NCc1ccon1)c1ccc(OC2CCN(CCc3ccccc3)CC2)cc1	none
COc1ccc(-c2nnc(SCC(=O)NC(=O)NCc3ccco3)o2)cc1	none
C[C@H]1CN([C@@H](C)CO)C(=O)c2cc(Br)cnc2O[C@@H]1CN(C)C(=O)c1ccncc1	none (no result: Scp1 inh)
CCOC(=O)c1ccc(NC2=CC(=O)C(=O)c3ccccc32)cc1	DNMT1 block 56.4, SUMO1 PPI mod 40.5
O=C(COc1ccccc1)NCC(=O)N/N=C/C=C/c1ccccc1	none
CCN(CC)c1ccc(NC2CC(=O)N(CCc3ccc(OC)cc3)C2=O)cc1 (stereo not drawn)	CSN inh 51.4
Cc1cc(C=C2C(=O)c3ccccc3C2=O)c(C)n1C	SUMO1 PPI mod 51.5
Cc1ccc2sc(N(CCCN(C)C)C(=O)c3ccc(S(=O)(=O)N(C)Cc4ccccc4)cc3)nc2c1C	none
COc1cc(/C=N/NC(=O)c2cc(O)cc(O)c2)ccc1OC(=O)c1ccccc1	STEP block 67.0, Scp1 inh 62.1, DNMT1 block 76.8
Cc1ccc(S(=O)(=O)N2C[C@H]3[C@H]4C(=O)N(c5ccccc5)C(=O)[C@H]4CC(=O)[C@H]3[C@@H]2c2ccccc2F)cc1	CSN inh 111 (no result: Scp1 inh)
COC(=O)c1ccccc1NC(=O)CSc1nc(NC(=O)c2ccccc2)c2c(C)c(C)oc2n1	SUMO1 PPI mod 67
C(=C\c1nc(N2CCCCCC2)c2ccccc2n1)/c1ccccc1	LMPTP block 55.5
CC(=O)Nc1ccc(-n2nnnc2SCC(=O)NC2CCCC2)cc1	none
C=CCn1c(SCC(=O)NCc2ccc3c(c2)OCO3)nc2scc(-c3ccccc3)c2c1=O	none
COc1ccc(OCCNc2cc(Cl)ccc2[N+](=O)[O-])cc1	CSN inh 46.6
COc1ccc(S(=O)(=O)N2CCCCCC2)cc1C(=O)N(C)Cc1cccs1	none
CC(NC(=O)C1CCN(C(=O)[C@@H]2Cc3ccccc3CN2)CC1)c1ccccc1 (stereo partly drawn)	none
CCCCC(c1nnnn1C(C)C)N1CCN(C(=O)c2ccco2)CC1 (stereo not drawn)	none
CCSc1ccc([C@@H]2[C@H]3C(=O)N(C)C(=O)[C@H]3[C@]3(C(=O)OC)CCCCN23)cc1OC	none
CC(=O)Nc1cccc(NC(=O)CSc2nc(=O)n(CCCN3CCOCC3)c3c2CCC3)c1	none
CCn1cc(C(=O)O)c(=O)c2cc(F)c(N3CCN(C(=S)NC(=O)c4ccc(Br)cc4)CC3)cc21	LMPTP block 60.8
CCCC(C)C(=O)Nc1nc(C)c(-c2csc(Nc3cc(Cl)ccc3C)n2)s1 (stereo not drawn)	SUMO1 PPI mod 78
CSCCC(NC(=O)c1ccccc1Cl)C(=O)N1CCCCC1 (stereo not drawn)	none
CCn1cc(C(=O)O)c(=O)c2cc(F)c(N3CCN(C(=S)NC(=O)c4cccc(C)c4)CC3)cc21	LMPTP block 60.3
COc1ccc(Nc2nnc(SCC(=O)NC3CCCC3)s2)cc1	none (no result: Scp1 inh)
CCCCCCCCC[n+]1cccc2c3ccccc3ccc21	none
Cc1ccc(NC(=O)c2ccc(-n3cccn3)c([N+](=O)[O-])c2)cc1	none
CCn1cc(C(=O)O)c(=O)c2cc(F)c(N3CCN(C(=S)NC(=O)c4ccc(OC)cc4)CC3)cc21	LMPTP block 67.3
COc1ccccc1C(=O)NCCC(=O)N1CC(=O)Nc2ccccc21	none
C=CCn1c(SC(F)F)nc2scc(-c3ccco3)c2c1=O	none
CCN(C[C@H]1N[C@@](C)(C(=O)OC)[C@H]2C(=O)N(Cc3ccccc3)C(=O)[C@@H]12)S(=O)(=O)c1ccccc1	none
CCn1cc(C(=O)O)c(=O)c2cnc(N3CCN(C(=S)Nc4ccccc4Cl)CC3)nc21	LMPTP block 51.4
Cc1cc(NC(=O)/C(C#N)=C/c2ccc(-c3ccc(SC(F)F)cc3)o2)n(-c2ccccc2)n1	CSN inh 64.5
CCOc1cccc(=O)c2c(C)n(Cc3ccccc3)c(C)c12	none
CS(=O)(=O)c1ccc(C(=O)OC2CCOC2=O)cc1[N+](=O)[O-] (stereo not drawn)	DNMT1 block 67.6
O=C(COC(=O)c1ccc([N+](=O)[O-])s1)c1ccc[nH]1	DNMT1 block 50
C/C(Cc1ccccc1)=N\NC(=O)CNC(=O)COc1ccccc1	none
CCOc1ccc(/C=C2\CCCc3c2nc2ccccc2c3C(=O)O)cc1OC	DNMT1 block 78.1 (no result: Scp1 inh)
CC(C)C[C@H]1CN([C@@H](Cc2ccccc2)CN2CCC[C@@H]2CN2C(=O)C(=O)NC[C@@H]2Cc2ccc(O)cc2)C(=O)C(=O)N1CC1CCCCCC1	CSN inh 36.6 (no result: Scp1 inh)
COc1cccc(C(=O)NC(=S)N2c3ccccc3CC2C)c1OC (stereo not drawn)	SUMO1 PPI mod 42.8
CCCNC(=O)C1(C)CCCN(C(=O)c2ccc3snnc3c2)C1 (stereo not drawn)	none (no result: Scp1 inh)
Cc1cccc(C(=O)OCC(=O)c2ccc3c(c2)NC(=O)CO3)c1	none
Cc1ccc(CNC(=O)/C=C/c2ccc(Br)o2)cc1	none
COc1ccc(C2NC(=O)NC3=C2CCc2ccccc23)cc1 (stereo not drawn)	DNMT1 block 78.7
COc1cccc(C(=O)NCC2CCCN(C(=O)c3ccc(C=O)cc3)C2)c1OC (stereo not drawn)	none
CCN1C(=O)[C@H]2[C@@H](c3ccc(C)cc3)N[C@]3(CCCN(Cc4ccc(F)cc4)C3=O)[C@H]2C1=O	none (no result: Scp1 inh)
O=[N+]([O-])c1cc([N+](=O)[O-])c2oc(-c3ccccc3)c(Br)c2c1O	SUMO1 PPI mod 43
CC(OC(=O)CC(C)c1ccccc1)C(=O)Nc1ccc(Cl)cn1 (stereo not drawn)	CSN inh 43.2
CCn1cc(C(=O)O)c(=O)c2cc(F)c(N3CCN(S(=O)(=O)c4ccc5c(c4)OCCO5)CC3)cc21	LMPTP block 61.7
O=C(c1ccco1)N(CCC(c1ccccc1)c1ccco1)Cc1ccco1 (stereo not drawn)	Scp1 inh 73.5, DNMT1 block 99.8
COC(=O)c1c[nH]c2c1-c1cc(C(=O)OCc3ccccc3)n(S(=O)(=O)c3ccc(C)cc3)c1C(=O)C2=O	LMPTP block 60, DNMT1 block 96
CCOC(=O)C1C(c2cc(OC)c(OC)c(OC)c2)NC(=S)NC1(O)C(F)(F)F (stereo not drawn)	CSN inh 36.6
COc1ccc(/C=N\NC(=O)c2cc(O)c(O)c(O)c2)cc1COc1ccc(C(=O)OCC(C)C)cc1	Scp1 inh 50.6
CC(=O)c1cccc(NC(=O)CSc2nnnn2C2CCCC2)c1	none
CC(C)c1ccc(OC(=O)c2ccc3c(=O)n4c(nc3c2)CCC4)cc1	none
COc1ccc(OCC(=O)N/N=C/c2cccn2-c2cccc(C(=O)O)c2)cc1	DNMT1 block 52.8
Cc1ccc(S(=O)(=O)N2CCN(C(=O)CC(C)n3nc(C)c(Cl)c3C)CC2)cc1 (stereo not drawn)	none
CCCCC[C@@H](C)N1C[C@@H](COCc2ccccc2)Oc2cc(N3CCC[C@@H]3COC)ccc2S1(=O)=O	none (no result: STEP block, Scp1 inh, DNMT1 block)
Cc1cc(NC(=O)CSc2ncnc3c2cnn3-c2cccc(Cl)c2)no1	none
C=C(C)C(=O)Nc1ccc2c(c1)OCCOCCOCCO2	STEP block 64, Scp1 inh 97, DNMT1 block 90, SUMO1 PPI mod 57
